A word on the IC50: it is the midpoint of a concentration-inhibition curve. Read a low IC50 as inhibition by little substance.

Assay [1] relates to HeLa. Description: Cytotoxicity against human HeLa cells by MTT assay after 72 hrs. Type of assay: functional, cell-based. Summed up: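 HeLa (ATCC […]) cells grown in MEM with 10% FCS and 2 mM L-glutamine at 37 °C, 5% CO2. MTT colorimetric read-out at 560 nm. Eight concentrations tested in duplicate, with experiments repeated three times. IC50 reported as mean ± SD.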
For orientation: Formazan colour is commonly taken as a measure of viable cells.

Assay [2] is described as follows: Antioxidant activity assessed as trolox equivalents at 0.1 to 1 uM by ORAC-fluorescein assay. Type of assay: functional. Summed up: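 Fluorescein probe at 300 nM final in 75 mM phosphate buffer, pH 7.4. Samples at five concentrations (0.1-1.0 µM) preincubated with probe at 37 °C for 15 min. AAPH (12 mM final) then added. Fluorescence (ex 485/em 536 nm) read every minute for 80 min at 37 °C. Quadruplicates, ≥4 independent assays. AUC converted to Trolox equivalents (mean ± SD) using a 1-8 µM Trolox curve run in each assay.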

Assay [3] can be described thus: Antioxidant activity assessed as trolox equivalents at 0.4 to 1.3 uM by ORAC-fluorescein assay. Type of assay: functional.
Assay [4] in a line: Antioxidant activity assessed as trolox equivalents at 0.2 to 1 uM by ORAC-fluorescein assay. The class given is functional.
The nature of assay [5]: Antioxidant activity assessed as trolox equivalents at 0.2 to 0.6 uM by ORAC-fluorescein assay. Type of assay: functional.

Molecules are shown by their SMILES.

As for `COc1c(CC=C(C)C)c(O)c(CC=C(C)C)c(O)c1C(=O)/C=C/c1ccc(O)cc1`, inhibition in assay [1] was half-maximal at 9.7 µM (IC50). Further, the Activity in assay [2] was 1.9.
For `COc1cc2c(c(O)c1C(=O)/C=C/c1ccc(O)cc1)C=CC(C)(C)O2` [XANTHOHUMOL C], in that order: 12.5 µM and 1.8.
In the case of `COc1cc(O)c(CC=C(C)C)c(O)c1C(=O)/C=C/c1ccc(O)cc1`, the Activity in assay [2] is 2.3.
As to `COc1c(CC=C(C)C)c(O)cc(O)c1C(=O)/C=C/c1ccc(O)cc1`, in assay [1], half-maximal inhibition (IC50) required 10.4 µM. The Activity in assay [2] is 5.2.
In the case of `COc1cc(/C=C/C(=O)O)ccc1O`, in assay [3], the Activity came to 4.4.
Turning to `CC(C)=CCC/C(C)=C/Cc1c(O)cc(O)c(C(=O)/C=C/c2ccc(O)cc2)c1O`, in assay [1], the IC50 came out at 18.2 µM. Moreover, the Activity in assay [2] amounted to 2.3.
In turn, `COc1cc(O)c(C(=O)/C=C/c2ccc(O)cc2)c(OC)c1` [FLAVOKAWAIN C] came in with an IC50 in assay [1] of 19.2 µM. The Activity in assay [2] is 4.
Taken in the same sequence, the figures for `COc1cc(OC)c(C(=O)/C=C/c2ccc(O)cc2)c(O)c1C` were 12.2 µM and 2.1.
For `COc1cc(O)c(C/C=C(\C)CCC=C(C)C)c(O)c1C(=O)/C=C/c1ccc(O)cc1`, in that order: 8.2 µM and 3.4.
For `COc1cc2c(c(O)c1C(=O)/C=C/c1ccc(O)cc1)CCC(C)(C)O2`, in that order: 15.4 µM and 1.7.
Regarding `O=C(O)/C=C/c1ccc(O)c(O)c1`, in assay [4], the Activity came out at 6.6.
Regarding `O=c1c(O)c(-c2ccc(O)c(O)c2)oc2cc(O)cc(O)c12`, the Activity in assay [5] was determined as 10.5.
`COc1cc(O)c(CCC(C)(C)O)c(O)c1C(=O)/C=C/c1ccc(O)cc1` [XANTHOHUMOL H] returned an IC50 in assay [1] of 9.2 µM. Moreover, the Activity in assay [2] was found to be 4.8.

The values are drawn from ChEMBL document CHEMBL1155133, “Synthesis, cytotoxicity, and antioxidative activity of minor prenylated chalcones from Humulus lupulus” (J Nat Prod, 2008).
